The text below walks through data of ChEMBL document CHEMBL4725346, “Syntheses and Evaluation of New Bisacridine Derivatives for Dual Binding of G-Quadruplex and i-Motif in Regulating Oncogene c-myc Expression” (J Med Chem, 2020).

Activity calls are given as the source filed them. No cut-off for these calls is given here.

One may read the Kd as the constant that tells how readily two partners part at equilibrium. Read a high Kd as lower affinity. As usually defined, the ΔTm is the shift of the melting midpoint relative to a reference. A word on the IC50: it is the concentration that inhibits the measured activity by half. Read a low IC50 as higher potency.

One data set deals with dsDNA. The data set can be described thus: Binding affinity to 5'-biotin labeled duplex DNA (unknown origin) by surface plasmon resonance method. It counts as nucleic-acid assay. The method, boiled down: (§1)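 SPR: 5'-biotin DNA diluted to 1 μM and captured (1000 RU) on a sensor chip, with a blank cell as reference. Running buffers: Py33 in 20 mM MES pH 5.8, 100 mM KCl, 0.05% Tween-20; Pu27 and duplex in 50 mM Tris-HCl pH 7.4, 100 mM KCl. Six ligand concentrations serially diluted from DMSO stock. Association 260 s, dissociation 300 s at 25 °C; NaOH regeneration; blank sensorgrams subtracted.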
A general note: In SPR one partner is held on a chip, and binding of the other changes the refractive index at the surface.

Data set [1] in a line: Stabilization of c-myc promoter i-motif DNA Py33 (unknown origin) assessed as decrease in negative peak intensity at pH 5.5 measured at 260 nanometer by CD spectroscopy. An outline of the steps:
(§2)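 Py33 at 1 µM in 1× BPES pH 5.5 (pH 6.8 random-coil reference), with or without ligand. Annealed at 95 °C for 5 min, cooled, kept at 4 °C overnight. CD spectra in a 4 mm cuvette over 230–350 nm, three scans averaged, buffer-corrected; peaks followed at 288 and 260 nm.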

Data set [2] can be described thus: Stabilization of 5'-FAM/3'-TAMRA labeled hairpin DNA F10T (unknown origin) assessed as change in melting temperature at 1 uM by FRET assay (reference value: 59.1 degreeC).
Data set [3] is described as follows: Stabilization of 5'-FAM/3'-TAMRA labeled c-myc promoter i-motif DNA FPy33T (unknown origin) assessed as change in melting temperature at 1 uM by FRET assay (reference value: 53.2 degreeC). An outline of the steps: (§3)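 FRET melting of dual FAM/TAMRA-labelled FPy33T annealed in 1× BPES (30 mM potassium phosphate, 1 mM EDTA, 100 mM KCl), pH 5.5. Final 0.2 µM DNA with or without ligand. Excitation 470 nm, emission 530 nm, read every 1 °C over 37–99 °C. ΔTm taken against DNA alone.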

Data set [4] relates to Quadruplex DNA. The data set can be described thus: Stabilization of 5'-FAM/3'-TAMRA labeled c-myc promoter G-quadruplex DNA FPu22T (unknown origin) assessed as change in melting temperature at 1 uM by FRET assay (reference value: 66.5 degreeC). It is filed as nucleic-acid assay. An outline of the steps:
(§4)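 FRET melting of dual FAM/TAMRA-labelled FPu22T annealed in 10 mM Tris-HCl pH 7.4 with KCl. Final 0.2 µM DNA with or without ligand. Excitation 470 nm, emission 530 nm, read every 1 °C over 37–99 °C on a real-time PCR cycler. ΔTm = Tm(DNA+ligand) − Tm(DNA).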

The nature of data set [5]: Binding affinity to 5'-biotin labeled c-myc promoter i-motif DNA Py33 (unknown origin) by surface plasmon resonance method. The method, boiled down:
as §1

Data set [6] can be described thus: Stabilization of c-myc promoter i-motif DNA Py33 (unknown origin) assessed as decrease in positive peak intensity at pH 5.5 measured at 288 nanometer by CD spectroscopy. An outline of the steps: as §2
Data set [7] concerns the target Quadruplex DNA. The data set can be described thus: Binding affinity to 5'-biotin labeled c-myc promoter G-quadruplex DNA Pu27 (unknown origin) by surface plasmon resonance method. It is filed as nucleic-acid assay. An outline of the steps: as §1
Data set [8] in a line: Drug uptake in human SiHa cells. It counts as ADME, cell-based.
Data set [9] can be described thus: Stabilization of c-myc promoter i-motif DNA Py33 (unknown origin) assessed as reduction in appearance of random coil confirmation at pH 5.5 by CD spectroscopy. An outline of the steps:
as §2

For the next data set, the system named is Huh-7. The data set can be described thus: Antiproliferative activity against human Huh-7 cells after 48 hrs by MTT assay. It is filed as functional, cell-based. Conditions: Huh-7, 48 h. An outline of the steps: (§5)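 Cells seeded at 5.0×10^3 per well, pre-incubated 12 h at 37 °C, 5% CO2, then exposed to compounds for 48 h; DMSO-only control. MTT (2.5 mg/mL) added for 4 h, formazan dissolved in DMSO, absorbance at 570 nm. Each dose tested in triplicate; IC50 from percentage survival relative to negative control.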

A further data set has as its target ssDNA. The data set can be described thus: Binding affinity to 5'-biotin labeled single-stranded DNA Py33 (unknown origin) by surface plasmon resonance method. It counts as nucleic-acid assay.
For a further data set, the system named is U2OS. The data set can be described thus: Antiproliferative activity against human U2OS cells after 48 hrs by MTT assay. It counts as functional, cell-based. The method, boiled down: as §5
Background: Tetrazolium dyes change colour on reduction, which living cells bring about.

For the next data set, the system named is A-375. The data set can be described thus: Antiproliferative activity against human A-375 cells after 48 hrs by MTT assay. It is filed as functional, cell-based. Conditions: A-375, 48 h. The method, boiled down:
as §5

Data set [10] concerns Quadruplex DNA. The data set can be described thus: Stabilization of c-myc promoter G-quadruplex DNA Pu27 (unknown origin) in pH 7.4 Tris-HCl buffer by CD spectroscopy. It is filed as nucleic-acid assay. The method, boiled down: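 Pu27 at 1 µM in 10 mM Tris-HCl pH 7.4, with or without ligand. Annealed at 95 °C for 5 min, cooled to room temperature, stored at 4 °C overnight. CD spectra taken in a 4 mm cuvette over 230–350 nm, three scans averaged, smoothed and buffer-baseline corrected.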

The test system of another data set is A549. The data set can be described thus: Antiproliferative activity against human A549 cells after 48 hrs by MTT assay. It counts as functional, cell-based. The note with it: A549, 48 h. The method, boiled down:
as §5

The test system of a further data set is SiHa. The data set can be described thus: Antiproliferative activity against human SiHa cells after 48 hrs by MTT assay. It counts as functional, cell-based. An outline of the steps:
as §5

For a further data set, the system named is HCT-116. The data set can be described thus: Antiproliferative activity against human HCT-116 cells after 48 hrs by MTT assay. It counts as functional, cell-based. The note with it: HCT-116, 48 h. An outline of the steps:
as §5

The subject of the next data set is HeLa. The data set can be described thus: Antiproliferative activity against human Hela cells after 48 hrs by MTT assay. It counts as functional, cell-based. The method, boiled down:
as §5

The nature of data set [11]: Stabilization of c-myc promoter i-motif DNA Py33 (unknown origin) assessed as increase in slower migration band incubated overnight by silver staining based PAGE analysis. The method, boiled down: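 Py33 (3 µM) co-annealed with increasing ligand in 1× BPES pH 6.8 at 95 °C for 5 min, cooled, held at 4 °C overnight. Run on native 20% acrylamide in 1× TBE at 140 V for 5 h at 5 °C, then silver-stained.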

Data set [12] can be described thus: Stabilization of c-myc promoter i-motif DNA Py33 (unknown origin) assessed as effect on melting temperature at 5 uM by CD spectroscopy. The method, boiled down:
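CD melting: Py33 at 1 µM in 1× BPES pH 6.4, with or without ligand. Annealed at 95 °C for 5 min, slowly cooled, then heated at 1 °C/min while monitoring 260 nm. Tm obtained by curve fitting.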

Data set [13] deals with Quadruplex DNA. The data set can be described thus: Stabilization of c-myc promoter G-quadruplex DNA Pu27 (unknown origin) assessed as effect on melting temperature at 5 uM by CD spectroscopy. It is filed as nucleic-acid assay. The method, boiled down: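 CD melting: Pu27 diluted to 1 µM in 10 mM Tris-HCl, 5 mM KCl, pH 7.4, with or without ligand. Annealed at 95 °C for 5 min, slowly cooled, then heated at 1 °C/min while monitoring 260 nm. Tm obtained by curve fitting.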

Data set [14] has as its system Quadruplex DNA. The data set can be described thus: Stabilization of 5'-FAM/3'-TAMRA labeled c-myc promoter G-quadruplex DNA FPu22T (unknown origin) assessed as change in melting temperature at 5 uM by FRET assay (reference value: 66.5 degreeC). It counts as nucleic-acid assay. The method, boiled down:
as §4

Data set [15] in a line: Stabilization of 5'-FAM/3'-TAMRA labeled c-myc promoter i-motif DNA FPy33T (unknown origin) assessed as change in melting temperature at 5 uM by FRET assay (reference value: 53.2 degreeC). An outline of the steps: as §3
The nature of data set [16]: Stabilization of 5'-FAM/3'-TAMRA labeled hairpin DNA F10T (unknown origin) assessed as change in melting temperature at 5 uM by FRET assay.

Regarding `Cc1ccc2nc3ccc(C(=O)NCCCN(C)C)cc3c(NCCOCCOCCNc3c4cc(C)ccc4nc4ccc(C(=O)NCCCN(C)C)cc34)c2c1`, the results for the Kd (at dsDNA; in [5]; on Quadruplex DNA [7]) were 17.4 µM, 8.5 µM and 3.7 µM, respectively. Besides, the outcome in data set [1], in [6] and in data set [9] was Active. Besides, the ΔTm in data set [2] was determined as 2.2 °C; in [3], 27.4 °C; in the data set on Quadruplex DNA [4], 8.3 °C. The Drug uptake entry in [8] is recorded as “Not Active”.

As to `Cc1ccc2nc3ccccc3c(NCCOCCOCCNc3c4ccccc4nc4ccc(C)cc34)c2c1`, the Kd amounted to 33.2 µM at dsDNA, 21.6 µM at ssDNA, 13 µM in [5] and 5.1 µM at Quadruplex DNA [7]. In addition, the thermal shift (ΔTm) in [2] stood at 3 °C; in data set [3], 0.1 °C; in the data set on Quadruplex DNA [4] it was 14.3 °C. The IC50 came to 2140 nM in the data set on Huh-7; 2160 nM in the data set with U2OS; 1880 nM in the data set on A-375; 810 nM in the data set on A549; 2770 nM with SiHa; 860 nM in the data set with HCT-116. Also, inhibition with HeLa was half-maximal at 320 nM (IC50). Besides, the outcome in the data set with Quadruplex DNA [10] was Active.

Regarding `Cc1ccc2nc3ccc(C(=O)NCCCN(C)C)cc3c(NCCCNCCNCCCNc3c4cc(C)ccc4nc4ccc(C(=O)NCCCN(C)C)cc34)c2c1`, the figures for the dissociation constant Kd (on dsDNA; in data set [5]; on Quadruplex DNA [7]) were 21.7 µM, 1 µM and 2.7 µM, respectively. For the same compound, the result (in data set [1]; in [6]; in data set [12]; in data set [9]; in the data set on Quadruplex DNA [13]) was Active. For the same compound, the results for the thermal shift (ΔTm) (in data set [2]; in data set [3]; in the data set with Quadruplex DNA [4]) were 2.8 °C, 24.3 °C and 17.1 °C, respectively. For the same compound, the Activity entry in data set [11] is “Dose-dependent effect”. The Drug uptake entry in [8] is “Not Active”.

For the compound `Cc1ccc2nc3ccc(C)cc3c(NCCN(C)C)c2c1`, the shift in melting temperature (ΔTm) in the data set with Quadruplex DNA [14] is 8.3 °C; in data set [2] it was 4.1 °C; in [3], 2.7 °C; in the data set on Quadruplex DNA [4], 6.2 °C; in data set [15], 10 °C; in [16], 6.8 °C. The compound also showed a Kd at dsDNA of 13.1 µM.

On to `Cc1ccc2nc3ccc(C)cc3c(NCCNCCNc3c4cc(C)ccc4nc4ccc(C)cc34)c2c1`, for which the ΔTm in the data set with Quadruplex DNA [14] amounted to 6.2 °C; in data set [15], 16 °C; in data set [16], 2.5 °C.

Turning to `COC(=O)c1ccc2nc3ccc(C)cc3c(NCCOCCOCCNc3c4cc(C)ccc4nc4ccc(C(=O)OC)cc34)c2c1`, the dissociation constant (Kd) at dsDNA was determined as 12.5 µM; at ssDNA, 2.9 µM; in data set [5], 10.3 µM; at Quadruplex DNA [7] it was 1.4 µM. In addition, the ΔTm in data set [2] came out at 2.5 °C; in [3], 1 °C; in the data set on Quadruplex DNA [4] it was 14.3 °C. For the same compound, the outcome with Quadruplex DNA [10] was Active.

Turning to `c1ccc2c(NCCOCCOCCNc3c4ccccc4nc4ccccc34)c3ccccc3nc2c1`, the figures for the Kd (at dsDNA; in [5]; at Quadruplex DNA [7]) were 5.8 µM, 16 µM and 9.3 µM, respectively. The results for the ΔTm (in data set [2]; in data set [3]; with Quadruplex DNA [4]) were 3.4 °C, 0.1 °C and 10.6 °C, respectively. Also, the IC50 in the data set with Huh-7 is 870 nM; with U2OS, 330 nM; with A-375, 220 nM; in the data set on A549, 1140 nM; in the data set on SiHa it was 2260 nM; with HCT-116 it was 510 nM. For the same compound, the midpoint of inhibition in the data set on HeLa, the IC50, lay at 240 nM. Further, in the data set with Quadruplex DNA [10], the result was Active.

As to `c1ccc2c(NCCCNCCNCCCNc3c4ccccc4nc4ccccc34)c3ccccc3nc2c1`, the figures for the dissociation constant Kd (on dsDNA; in data set [5]; on Quadruplex DNA [7]) were 6 µM, 3.8 µM and 13.8 µM, respectively. The outcome in [1], in data set [6] and in [9] was Active. The shift in melting temperature (ΔTm) in data set [2] was found to be 9.8 °C; in data set [3], 11.8 °C; in the data set with Quadruplex DNA [4], 12.5 °C. Moreover, the half-maximal inhibitory concentration (IC50) was 190 nM in the data set on Huh-7; 380 nM in the data set on U2OS; 430 nM in the data set on A-375; 280 nM with A549; 2000 nM in the data set with SiHa; 690 nM with HCT-116. Also, the IC50 with HeLa is 270 nM.
